Legend:
K562 = assay: Antiproliferative activity against human K562 cells assessed as cell growth inhibition measured after 48 hrs by SRB assay; format: functional
In short: (§1)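 Sulforhodamine B (SRB) cell-staining assay across a panel of human cancer lines. Growth inhibition is reported as GI50.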

DU-145 = assay: Antiproliferative activity against human DU-145 cells assessed as cell growth inhibition measured after 48 hrs by SRB assay; format: functional; in short: as §1
HeLa = assay: Antiproliferative activity against human HeLa cells assessed as cell growth inhibition measured after 48 hrs by SRB assay; format: functional; in short: as §1
SK-OV-3 = assay: Antiproliferative activity against human SK-OV-3 cells assessed as cell growth inhibition measured after 48 hrs by SRB assay; format: functional; in short: as §1
HOP-62 = assay: Antiproliferative activity against human HOP-62 cells assessed as cell growth inhibition measured after 48 hrs by SRB assay; format: functional; in short: as §1
COLO 205 = assay: Antiproliferative activity against human COLO 205 cells assessed as cell growth inhibition measured after 48 hrs by SRB assay; format: functional; in short: as §1
MIA PaCa-2 = assay: Antiproliferative activity against human MIA Paca-2 cells assessed as cell growth inhibition measured after 48 hrs by SRB assay; format: functional; in short: as §1
MCF7 [1] = assay: Antiproliferative activity against human MCF7 cells assessed as cell growth inhibition measured after 48 hrs by SRB assay; format: functional; in short: as §1
MCF7 [2] = assay: Cell cycle arrest in human MCF7 cells assessed as accumulation at S phase at 50 nM measured after 48 hrs by propidium iodide staining based flow cytometry (reference value: 3.1 %); format: functional
In short: (§2)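 MCF-7 cells were treated at 50 and 100 nM for 48 h. Cell-cycle phase distribution (sub-G1, G0/G1, S, G2/M %) was read by flow cytometry against untreated control.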

Sus scrofa = species on record: Sus scrofa; assay: Inhibition of porcine brain tubulin polymerization at 3 uM measured after 1 hr in presence of GTP by fluorescence assay relative to control; format: tissue-based
In short: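 Tubulin polymerization was followed by fluorescence (excitation 360 nm, emission 420 nm) for 1 h at 37 °C. Compounds were at 3 μM final, with and without compound. Values are mean ± SD of two experiments done in triplicate.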

MCF7 [3] = assay: Cell cycle arrest in human MCF7 cells assessed as accumulation at G0/G1 phase at 50 nM measured after 48 hrs by propidium iodide staining based flow cytometry (reference value: 85.3 %); format: functional; in short: as §2
MCF7 [4] = assay: Cell cycle arrest in human MCF7 cells assessed as accumulation at G2/M phase at 50 nM measured after 48 hrs by propidium iodide staining based flow cytometry (reference value: 8.44 %); format: functional; in short: as §2
MCF7 [5] = assay: Cell cycle arrest in human MCF7 cells assessed as accumulation at sub-G1 phase at 50 nM measured after 48 hrs by propidium iodide staining based flow cytometry (reference value: 2.4 %); format: functional; in short: as §2
[6] = Inhibition of porcine brain tubulin polymerization measured after 1 hr in presence of GTP by fluorescence assay; format: tissue-based, Sus scrofa
In short: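 Tubulin assembly followed by the rise in fluorescence (ex 360 nm, em 420 nm) over 1 h at 37 °C. Compounds tested at a final 3 μM with a reference control. IC50 defined as the concentration inhibiting 50% of tubulin assembly. Mean ± SD of two experiments in triplicate.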

MCF7 [7] = assay: Induction of apoptosis in human MCF7 cells assessed as late apoptotic cell population at 50 nM measured after 48 hrs by Annexin V-FITC/PI staining based flow cytometry (reference value: 1 %)
MCF7 [8] = assay: Induction of apoptosis in human MCF7 cells assessed as necrotic cells at 50 nM measured after 48 hrs by annexinV-FITC/propidium iodide staining based flow cytometry (reference value: 0.1 %); format: functional
In short: (§3)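 MCF-7 cells were treated at 50 and 100 nM for 48 h. Annexin V-FITC/PI dual staining was read by flow cytometry. Cells were quadrant-gated as UL, UR, LL and LR, with untreated control alongside.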

MCF7 [9] = assay: Induction of apoptosis in human MCF7 cells assessed as early apoptotic cell population at 50 nM measured after 48 hrs by Annexin V-FITC/PI staining based flow cytometry (reference value: 0.7 %)
MCF7 [10] = assay: Induction of apoptosis in human MCF7 cells assessed as live cells at 50 nM measured after 48 hrs by annexinV-FITC/propidium iodide staining based flow cytometry (reference value: 95 %)
MCF7 [11] = assay: Induction of apoptosis in human MCF7 cells assessed as late apoptotic cells at 50 nM measured after 48 hrs by annexinV-FITC/propidium iodide staining based flow cytometry (reference value: 0.6 %)
MCF7 [12] = assay: Induction of apoptosis in human MCF7 cells assessed as early apoptotic cells at 50 nM measured after 48 hrs by annexinV-FITC/propidium iodide staining based flow cytometry (reference value: 4.4 %); format: functional; in short: as §3

Compound	GI50 (K562)	GI50 (DU-145)	GI50 (HeLa)	GI50 (SK-OV-3)	GI50 (COLO 205)	GI50 (MIA PaCa-2)	GI50 (MCF7 [1])	GI50 (HOP-62)	Activity (MCF7 [2])	inhibition (Sus scrofa)	Activity (MCF7 [3])	Activity (MCF7 [4])	Activity (MCF7 [5])	IC50 [6]	Activity (MCF7 [7])	Activity (MCF7 [8])	Activity (MCF7 [9])	live cells (MCF7 [10])	late apoptotic cells (MCF7 [11])	Activity (MCF7 [12])
COc1ccc(/C=C\c2cc(OC)c(OC)c(OC)c2)c(NC(=O)/C=C/c2cccc(O)c2)c1O	94 nM	70 nM	94.9 nM	97 nM	13400 nM	98 nM	63 nM	82 nM												
COc1ccc(/C=C\c2cc(OC)c(OC)c(OC)c2)c(NC(=O)/C=C/c2cc(OC)c(OC)c(OC)c2)c1O	28000 nM	95 nM	14900 nM	20900 nM	76000 nM	64500 nM	79 nM	24800 nM												
COc1cc(/C=C/C(=O)Nc2c(/C=C\c3cc(OC)c(OC)c(OC)c3)ccc(OC)c2O)ccc1[N+](=O)[O-]	96 nM	75 nM	99 nM	7900 nM	96 nM	23500 nM	95 nM	84 nM												
COc1ccc(/C=C\c2cc(OC)c(OC)c(OC)c2)c(NC(=O)/C=C/c2ccc([N+](=O)[O-])cc2)c1O	97 nM	85 nM	15700 nM	17000 nM	10300 nM	40800 nM	72 nM	61 nM												
C#CCOc1cccc(/C=C/C(=O)Nc2c(/C=C\c3cc(OC)c(OC)c(OC)c3)ccc(OC)c2O)c1	> 100000 nM	96400 nM	> 100000 nM	> 100000 nM	> 100000 nM	> 100000 nM	11600 nM	> 100000 nM												
COc1ccc(/C=C/C(=O)Nc2c(/C=C\c3cc(OC)c(OC)c(OC)c3)ccc(OC)c2O)cc1[N+](=O)[O-]	46800 nM	64700 nM	49200 nM	52600 nM	> 100000 nM	> 100000 nM	19400 nM	71300 nM												
COc1ccc(/C=C\c2cc(OC)c(OC)c(OC)c2)cc1O [COMBRETASTATIN A4]	31 nM	46 nM	8 nM	31600 nM	25 nM		33 nM	150 nM	1.43%	72.2%	56.19%	37.41%	2.71%	1480 nM	24.5%	0.5%	3.6%	65.7%	3.6%	30.2%
COc1ccc(/C=C\c2cc(OC)c(OC)c(OC)c2)c(NC(=O)/C=C/c2ccc(C(F)(F)F)cc2)c1O	58000 nM	> 100000 nM	> 100000 nM	> 100000 nM	> 100000 nM	> 100000 nM	83700 nM	> 100000 nM												

Now from value to molecule, other results behind:

GI50 (K562)	GI50 (DU-145)	GI50 (HeLa)	GI50 (SK-OV-3)	GI50 (COLO 205)	GI50 (MIA PaCa-2)	GI50 (MCF7 [1])	Compound	GI50 (HOP-62)	Activity (MCF7 [2])	inhibition (Sus scrofa)	Activity (MCF7 [3])	Activity (MCF7 [4])	Activity (MCF7 [5])	IC50 [6]	Activity (MCF7 [7])	Activity (MCF7 [8])	Activity (MCF7 [9])	live cells (MCF7 [10])	late apoptotic cells (MCF7 [11])	Activity (MCF7 [12])
91 nM	85 nM	78.7 nM	82 nM	18000 nM	98 nM	83 nM	C=CCOc1cccc(/C=C/C(=O)Nc2c(/C=C\c3cc(OC)c(OC)c(OC)c3)ccc(OC)c2O)c1	60 nM												
82 nM	85 nM	90 nM	94 nM	86 nM	97 nM	74 nM	COc1cc(/C=C/C(=O)Nc2c(/C=C\c3cc(OC)c(OC)c(OC)c3)ccc(OC)c2O)ccc1N	31 nM												
93 nM	72 nM	90 nM	96 nM	98 nM	98 nM	60 nM	COc1cc(/C=C/C(=O)Nc2c(/C=C\c3cc(OC)c(OC)c(OC)c3)ccc(OC)c2O)ccc1O	79 nM												
24900 nM	54100 nM	38800 nM	62600 nM	> 100000 nM	> 100000 nM	55500 nM	COc1ccc(/C=C\c2cc(OC)c(OC)c(OC)c2)c(NC(=O)/C=C/c2ccc(Cl)cc2)c1O	79400 nM												
98 nM	> 100000 nM	18100 nM	17600 nM	> 100000 nM	93900 nM	59500 nM	COc1cccc(/C=C/C(=O)Nc2c(/C=C\c3cc(OC)c(OC)c(OC)c3)ccc(OC)c2O)c1	65400 nM												
23700 nM	117 nM	15900 nM	1800 nM	> 100000 nM	46300 nM	95 nM	COc1ccc(/C=C/C(=O)Nc2c(/C=C\c3cc(OC)c(OC)c(OC)c3)ccc(OC)c2O)cc1O	17100 nM												
89 nM	79 nM	91 nM	97 nM	89 nM	14300 nM	50 nM	COc1ccc(/C=C/C(=O)Nc2c(/C=C\c3cc(OC)c(OC)c(OC)c3)ccc(OC)c2O)cc1N	44 nM												
23500 nM	83 nM	24000 nM	47500 nM	67600 nM	78100 nM	66 nM	COc1ccc(/C=C\c2cc(OC)c(OC)c(OC)c2)c(NC(=O)/C=C/c2ccc(F)cc2)c1O	43000 nM												
